# How the values were obtained:
# Rattus norvegicus [1] = assay: Tested for acute anti-inflammatory activity of the antirat serum-induced edema in rats at dose of 100 mg/kg at time interval- 2 hr; type: functional
# Outline: (§1)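 Fasted Wistar rats (200–240 g), six per group, receive drug orally in 2% gelatin. One hour later, 0.1 mL rabbit antirat serum is injected subplantar into the hind paw. Paw volume is measured by water plethysmometry at injection and at 0.5, 1, 2, 3 and 4 h. Results are percent inhibition of swelling versus vehicle-treated rats.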
# Rattus norvegicus [2] = assay: Tested for acute anti-inflammatory activity of the antirat serum-induced edema in rats at dose of 30 mg/kg at time interval- 0.5 hr; type: functional; outline: as §1
# Rattus norvegicus [3] = assay: Tested for acute anti-inflammatory activity of carrageenan-induced foot edema in rats at dose of 30 mg/kg at time interval- 3h; type: functional
# Outline: as §1, with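 “2% carrageenan in […]” for “rabbit antirat serum”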
# Rattus norvegicus [4] = assay: Tested for acute anti-inflammatory activity of the antirat serum-induced edema in rats at dose of 30 mg/kg at time interval- 1 hr; type: functional; outline: as §1
# Rattus norvegicus [5] = assay: Tested for acute anti-inflammatory activity of carrageenan-induced foot edema in rats at dose of 3 mg/kg at time interval- 1 hr; type: functional
# Outline: as §1, with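 “2% carrageenan in […]” for “rabbit antirat serum”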
# Rattus norvegicus [6] = assay: Tested for acute anti-inflammatory activity of carrageenan-induced foot edema in rats at dose of 30 mg/kg at time interval- 0.5 hr; type: functional
# Outline: as §1, with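 “2% carrageenan in […]” for “rabbit antirat serum”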
# Rattus norvegicus [7] = assay: Tested for acute anti-inflammatory activity of carrageenan-induced foot edema in rats at dose of 30 mg/kg at time interval- 1 hr; type: functional
# Outline: as §1, with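 “2% carrageenan in […]” for “rabbit antirat serum”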
# Rattus norvegicus [8] = assay: Tested for acute anti-inflammatory activity of the antirat serum-induced edema in rats at dose of 100 mg/kg at time interval- 0.5 hr; type: functional; outline: as §1
# [9] = Inhibition of [Fe(2+)]/ascorbate-induced lipid peroxidation at 10e-5 M in rat brain homogenate
# Rattus norvegicus [10] = assay: Tested for acute anti-inflammatory activity of the antirat serum-induced edema in rats at dose of 30 mg/kg at time interval- 2 hr; type: functional; outline: as §1
# Rattus norvegicus [11] = assay: Tested for acute anti-inflammatory activity of the antirat serum-induced edema in rats at dose of 3 mg/kg at time interval- 4 hr; type: functional; outline: as §1
# Rattus norvegicus [12] = assay: Tested for acute anti-inflammatory activity of carrageenan-induced foot edema in rats at dose of 100 mg/kg at time interval- 3h; type: functional
# Outline: as §1, with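 “2% carrageenan in […]” for “rabbit antirat serum”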
# Rattus norvegicus [13] = assay: Tested for acute anti-inflammatory activity of the antirat serum-induced edema in rats at dose of 3 mg/kg at time interval- 2 hr; type: functional; outline: as §1
# Rattus norvegicus [14] = assay: Tested for acute anti-inflammatory activity of carrageenan-induced foot edema in rats at dose of 30 mg/kg at time interval- 2 hr; type: functional
# Outline: as §1, with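 “2% carrageenan in […]” for “rabbit antirat serum”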
# Rattus norvegicus [15] = assay: Tested for acute anti-inflammatory activity of carrageenan-induced foot edema in rats at dose of 30 mg/kg at time interval- 4 hr; type: functional
# Outline: as §1, with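 “2% carrageenan in […]” for “rabbit antirat serum”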
# Rattus norvegicus [16] = assay: Tested for acute anti-inflammatory activity of carrageenan-induced foot edema in rats at dose of 3 mg/kg at time interval- 3h; type: functional
# Outline: as §1, with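 “2% carrageenan in […]” for “rabbit antirat serum”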
# Rattus norvegicus [17] = assay: Tested for acute anti-inflammatory activity of the antirat serum-induced edema in rats at dose of 3 mg/kg at time interval- 1 hr; type: functional; outline: as §1
# Rattus norvegicus [18] = assay: Tested for acute anti-inflammatory activity of the antirat serum-induced edema in rats at dose of 3 mg/kg at time interval- 0.5 hr; type: functional; outline: as §1
# [19] = In vitro glutathione peroxidase activity at 2*10e-7M using tert-butyl hydroperoxide, activity given in percentage of ebselen''s activity; type: functional
# Rattus norvegicus [20] = assay: Tested for acute anti-inflammatory activity of carrageenan-induced foot edema in rats at dose of 100 mg/kg at time interval- 1 hr; type: functional
# Outline: as §1, with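 “2% carrageenan in […]” for “rabbit antirat serum”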
# [21] = In vitro glutathione peroxidase activity at 2*10e-7M using hydrogen peroxide, activity given in percentage of ebselen''s activity; type: functional
# Rattus norvegicus [22] = assay: Tested for acute anti-inflammatory activity of carrageenan-induced foot edema in rats at dose of 100 mg/kg at time interval- 4 hr; type: functional
# Outline: as §1, with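 “2% carrageenan in […]” for “rabbit antirat serum”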
# Rattus norvegicus [23] = assay: Tested for acute anti-inflammatory activity of the antirat serum-induced edema in rats at dose of 3 mg/kg at time interval- 3h; type: functional; outline: as §1
# [24] = Inhibition of spontaneous lipid peroxidation at 10e-5 M in rat brain homogenate
# Rattus norvegicus [25] = assay: Tested for acute anti-inflammatory activity of carrageenan-induced foot edema in rats at dose of 3 mg/kg at time interval- 0.5 hr; type: functional
# Outline: as §1, with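 “2% carrageenan in […]” for “rabbit antirat serum”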
# Rattus norvegicus [26] = assay: Tested for acute anti-inflammatory activity of the antirat serum-induced edema in rats at dose of 100 mg/kg at time interval- 4 hr; type: functional; outline: as §1
# Rattus norvegicus [27] = assay: Tested for acute anti-inflammatory activity of carrageenan-induced foot edema in rats at dose of 100 mg/kg at time interval- 0.5 hr; type: functional
# Outline: as §1, with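 “2% carrageenan in […]” for “rabbit antirat serum”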
# Rattus norvegicus [28] = assay: Tested for acute anti-inflammatory activity of carrageenan-induced foot edema in rats at dose of 3 mg/kg at time interval- 2 hr; type: functional
# Outline: as §1, with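 “2% carrageenan in […]” for “rabbit antirat serum”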
# Rattus norvegicus [29] = assay: Tested for acute anti-inflammatory activity of carrageenan-induced foot edema in rats at dose of 100 mg/kg at time interval- 2 hr; type: functional
# Outline: as §1, with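 “2% carrageenan in […]” for “rabbit antirat serum”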
# Rattus norvegicus [30] = assay: Tested for acute anti-inflammatory activity of carrageenan-induced foot edema in rats at dose of 3 mg/kg at time interval- 4 hr; type: functional
# Outline: as §1, with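 “2% carrageenan in […]” for “rabbit antirat serum”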
# Rattus norvegicus [31] = assay: Tested for acute anti-inflammatory activity of the antirat serum-induced edema in rats at dose of 100 mg/kg at time interval- 1 hr; type: functional; outline: as §1
# Rattus norvegicus [32] = assay: Tested for acute anti-inflammatory activity of the antirat serum-induced edema in rats at dose of 30 mg/kg at time interval- 4 hr; type: functional; outline: as §1
# Rattus norvegicus [33] = assay: Tested for acute anti-inflammatory activity of the antirat serum-induced edema in rats at dose of 30 mg/kg at time interval- 3h; type: functional; outline: as §1
# Rattus norvegicus [34] = assay: Tested for acute anti-inflammatory activity of the antirat serum-induced edema in rats at dose of 100 mg/kg at time interval- 3h; type: functional; outline: as §1
Structure (SMILES),inhibition in vivo at 100 mg/kg (Rattus norvegicus [1]),inhibition in vivo at 30 mg/kg (Rattus norvegicus [2]),inhibition in vivo at 30 mg/kg (Rattus norvegicus [3]),inhibition in vivo at 30 mg/kg (Rattus norvegicus [4]),inhibition in vivo at 3 mg/kg (Rattus norvegicus [5]),inhibition in vivo at 30 mg/kg (Rattus norvegicus [6]),inhibition in vivo at 30 mg/kg (Rattus norvegicus [7]),inhibition in vivo at 100 mg/kg (Rattus norvegicus [8]),inhibition [9],inhibition in vivo at 30 mg/kg (Rattus norvegicus [10]),inhibition in vivo at 3 mg/kg (Rattus norvegicus [11]),inhibition in vivo at 100 mg/kg (Rattus norvegicus [12]),inhibition in vivo at 3 mg/kg (Rattus norvegicus [13]),inhibition in vivo at 30 mg/kg (Rattus norvegicus [14]),inhibition in vivo at 30 mg/kg (Rattus norvegicus [15]),inhibition in vivo at 3 mg/kg (Rattus norvegicus [16]),inhibition in vivo at 3 mg/kg (Rattus norvegicus [17]),GSH-Px activity [19],GSH-Px activity [21],inhibition [24],also measured
Nc1ccc(C(=O)c2ccccc2)cc1[Se][Se]c1cc(C(=O)c2ccccc2)ccc1N,4.9%,-23.4%,13.7%,-18.2%,39%,-20.6%,43.3%,-37.5%,95%,0.7%,4.8%,9.2%,-3.3%,18.7%,8.5%,32.9%,-7.9%,300,261,87%,inhibition in vivo at 3 mg/kg (Rattus norvegicus [18]): -16.8%; inhibition in vivo at 100 mg/kg (Rattus norvegicus [20]): 40.4%; inhibition in vivo at 100 mg/kg (Rattus norvegicus [22]): 5%; inhibition in vivo at 3 mg/kg (Rattus norvegicus [23]): 0.2%; inhibition in vivo at 3 mg/kg (Rattus norvegicus [25]): -33.3%; inhibition in vivo at 100 mg/kg (Rattus norvegicus [26]): 2%; inhibition in vivo at 100 mg/kg (Rattus norvegicus [27]): -27%; inhibition in vivo at 3 mg/kg (Rattus norvegicus [28]): 45%; inhibition in vivo at 100 mg/kg (Rattus norvegicus [29]): 29.2%; inhibition in vivo at 3 mg/kg (Rattus norvegicus [30]): 18.2%; inhibition in vivo at 100 mg/kg (Rattus norvegicus [31]): 7.2%; inhibition in vivo at 30 mg/kg (Rattus norvegicus [32]): 5.5%; inhibition in vivo at 30 mg/kg (Rattus norvegicus [33]): -3.7%; inhibition in vivo at 100 mg/kg (Rattus norvegicus [34]): -3.9%
CC(=O)c1ccc(N)c([Se][Se]c2cc(C(C)=O)ccc2N)c1,–,–,–,–,–,–,–,–,99%,–,–,–,–,–,–,–,–,238,247,100%,–
O=c1c2ccccc2[se]n1-c1ccccc1 [EBSELEN],22%,-19.6%,-4.1%,-3.8%,29.1%,-54%,47.5%,4.9%,–,8.2%,-2.6%,13.7%,-1.1%,10.2%,-7.5%,21.4%,2.3%,100,100,–,inhibition in vivo at 3 mg/kg (Rattus norvegicus [18]): -9.8%; inhibition in vivo at 100 mg/kg (Rattus norvegicus [20]): 26.9%; inhibition in vivo at 100 mg/kg (Rattus norvegicus [22]): 0.6%; inhibition in vivo at 3 mg/kg (Rattus norvegicus [23]): -6.6%; inhibition in vivo at 3 mg/kg (Rattus norvegicus [25]): -63.5%; inhibition in vivo at 100 mg/kg (Rattus norvegicus [26]): 16.3%; inhibition in vivo at 100 mg/kg (Rattus norvegicus [27]): -93.6%; inhibition in vivo at 3 mg/kg (Rattus norvegicus [28]): 30.3%; inhibition in vivo at 100 mg/kg (Rattus norvegicus [29]): 18.4%; inhibition in vivo at 3 mg/kg (Rattus norvegicus [30]): 13.5%; inhibition in vivo at 100 mg/kg (Rattus norvegicus [31]): 15.9%; inhibition in vivo at 30 mg/kg (Rattus norvegicus [32]): 7.9%; inhibition in vivo at 30 mg/kg (Rattus norvegicus [33]): 3.7%; inhibition in vivo at 100 mg/kg (Rattus norvegicus [34]): 16.7%
O=c1[nH]c2ccc(Cc3ccccc3)cc2[se]1,–,–,–,–,–,–,–,–,-7%,–,–,–,–,–,–,–,–,-1,0.7,-6%,–
Cn1c(=O)[se]c2cc(C(=O)c3cccnc3)ccc21,–,–,–,–,–,–,–,–,1%,–,–,–,–,–,–,–,–,0,0,4%,–
O=c1[nH]c2ccc(C(O)c3ccccc3)cc2[se]1 (configuration not stated),–,–,–,–,–,–,–,–,-1%,–,–,–,–,–,–,–,–,10,0,-1%,–

# — ChEMBL document CHEMBL1127451, “Benzoselenazolinone derivatives designed to be glutathione peroxidase mimetics feature inhibition of cyclooxygenase/5-lipoxygenase pathways and anti-inflammatory activity” (1994)
